This is an account of results in ChEMBL document CHEMBL1122398, “Some biological properties of the impure dichloride salt of tetrakis[p-(dimethylamino)phenyl]ethylene and a pinacolone” (1983).

For assay [1], the system named is Mus musculus. The assay can be described thus: Number of mice with 50-day survival period after treating with 10 mg/Kg of compound out of 5 tested. The assay is classed as functional. In short, it runs like this: (§1)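 Groups of five female C3H mice received 7.5×10^6 Gardner lymphosarcoma (6C3 HED) cells per mouse intraperitoneally. Starting 1 day later, mice were dosed subcutaneously on the lower back once daily for 5 days, with test material in saline or 10% (CH₃)₂SO. Control mice received vehicle only. Read-outs were average survival in days and the number of mice surviving 50 days.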

In assay [2] the test system is Mus musculus. Nature of the assay: Tested for average survival days in control mice at a dose of 5 mg/Kg. The assay is classed as functional. In short, it runs like this: as §1
Assay [3] has as its system Mus musculus. The assay can be described thus: Number of mice with 50-day survival period after treating with 5 mg/Kg of compound out of 5 tested. The assay is classed as functional. In short, it runs like this: as §1
Assay [4] has as its system Mus musculus. The assay can be described thus: Tested for anti-lymphosarcoma activity in mice at the dose of 5 mg/kg by determining average survivals.
Assay [5] relates to Mus musculus. Nature of the assay: Number of mice with 50-day survival period in control group at a dose of 10 mg/Kg tested out of 5 mice treated. The assay is classed as functional. In short, it runs like this:
as §1

In assay [6] the test system is Mus musculus. Nature of the assay: Tested for average survival days in control mice at a dose of 10 mg/Kg. The assay is classed as functional. In short, it runs like this:
as §1

In assay [7] the test system is Mus musculus. The assay can be described thus: Tested for anti-lymphosarcoma in mice at the dose of 10 mg/kg. The assay is classed as functional. In short, it runs like this: as §1
Assay [8] has as its system Mus musculus. Nature of the assay: Number of mice with 50-day survival period in control group at a dose of 5 mg/Kg tested out of 5 mice treated. The assay is classed as functional. In short, it runs like this: as §1
The subject of assay [9] is Mus musculus. Nature of the assay: Tested for anti-lymphosarcoma activity in mice at the dose of 10 mg/kg by determining average survivals. The assay is classed as functional. In short, it runs like this:
as §1

The species named for assay [10] is Mus musculus. The assay can be described thus: Tested for average survival days in mice (control). The assay is classed as functional. In short, it runs like this: as §1
The species named for assay [11] is Mus musculus. The assay can be described thus: Tested for anti-lymphosarcoma activity in mice (control) with 50-day survival period out of 5 tested. The assay is classed as functional. In short, it runs like this:
as §1

Structures are written as SMILES. Values joined by “and” are separate entries in the source; they are usually repeats but may differ in a detail not shown here. Equal entries are not always repeated.

Turning to `CN(C)c1ccc(C(=C(c2ccc(N(C)C)cc2)c2ccc(N(C)C)cc2)c2ccc(N(C)C)cc2)cc1`, the No. of survivals in the assay with Mus musculus [1] came to 4; in the assay with Mus musculus [3], 1; in the assay with Mus musculus [5] it was 0; with Mus musculus [8], 0. Moreover, the Average survival stood at 14.8 days in the assay with Mus musculus [2], 21.5 days in the assay with Mus musculus [4], 14.8 days with Mus musculus [6] and 37.6 days in the assay with Mus musculus [7].

The compound `CN(C)c1ccc(C(=C2C=CC(=[N+](C)C)C=C2)C(=C2C=CC(=[N+](C)C)C=C2)c2ccc(N(C)C)cc2)cc1` came in with a No. of survivals in the assay on Mus musculus [1] of 4. For the same compound, the Average survival with Mus musculus [9] was 37.6 days and 42.8 days; in the assay listed under Mus musculus [10] it was 14.8 days and 23 days.

As to `CN(C)c1ccc(C(=C2C=CC(=[N+](C)C)C=C2)C(c2ccc(N(C)C)cc2)c2ccc(N(C)C)cc2)cc1`, the No. of survivals with Mus musculus [1] and in the assay listed under Mus musculus [11] was 0 each time. The results for the Average survival in the assay on Mus musculus [4] and in the assay listed under Mus musculus [10] were 13.2 days and 12.2 days, respectively.
